Reference: ChEMBL document CHEMBL3870321, “Substituted 4-morpholine N-arylsulfonamides as γ-secretase inhibitors” (Eur J Med Chem, 2016)
pIC50: −log10 of the molar value.

What was measured:
Cytochrome P450 3A4 [1] = target: T1, Cytochrome P450 3A4 (Homo sapiens, UniProt P08684); assay: Inhibition of recombinant human CYP3A4 expressed in baculovirus infected insect cells preincubated for 30 mins using fluorescent substrate; type: ADME
[2] = AUC (0 to 6 hrs) in Sprague-Dawley rat at 30 mg/kg, po by LC-MS/MS analysis; type: ADME, organism-based; parameters: dose 30 mg/kg, time < 6 hr, route oral; conditions: in vivo
Method in brief: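 Two fasted male Sprague-Dawley rats per compound, femoral-artery cannulated, were dosed orally in 0.5% methylcellulose. Serial heparinized blood was taken at 0.5, 1, 2, 3, 4 and 6 h, and plasma was stored at -20 °C. Compound levels were measured by LC-MS/MS using compound-specific SRM transitions from [MH]+, and AUC was taken over 0–6 h.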

[3] = Inhibition of gamma-secretase in HEK293 cells expressing human APP Swedish/London mutant assessed as reduction in amyloid beta 40 level after 5 hrs by sandwich immunoassay; type: cell-based; conditions: HEK293, 5 h
Method in brief: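 HEK293 cells stably transfected with human APP cDNA carrying Swedish and London mutations were exposed to inhibitor for 5 h. Aβ40 in conditioned medium was measured by MSD sandwich immunoassay (TAG-G2-10/biotin-4G8). IC50 came from a four-parameter variable-slope nonlinear fit, with duplicate or triplicate measurements per experiment.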

Cytochrome P450 3A4 [4] = target: T1, Cytochrome P450 3A4; assay: Inhibition of recombinant human CYP3A4 expressed in baculovirus infected insect cells using fluorescent substrate; type: ADME
[5] = Inhibition of gamma-secretase in HEK293 cells expressing APP London mutant assessed as reduction in amyloid beta 40 level after 5 hrs by immunoassay; conditions: Homo sapiens, HEK293, 5 h
Cytochrome P450 3A4 [6] = target: T1, Cytochrome P450 3A4; assay: Inhibition of CYP3A4 (unknown origin) preincubated with enzyme; type: ADME
Method in brief: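 Recombinant CYP3A4 was pre-incubated with compound, and data were collected 30 min after the compound was combined with enzyme. Read-out was fluorescent product formed from a […] substrate. Values are means of two experiments.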

Cytochrome P450 3A4 [7] = target: T1, Cytochrome P450 3A4; assay: Inhibition of CYP3A4 (unknown origin); type: ADME
Method in brief: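 Recombinant CYP3A4 was co-incubated with compound, and fluorescent product formed from a […] coumarin or fluorescein substrate was read out. Values are means of two experiments.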

Mus musculus = assay: In vivo inhibition of gamma-secretase in CRND8 transgenic mouse model of Alzheimers disease expressing APP Swedish/Indiana familial mutant assessed as reduction in amyloid beta 40 level in plasma at 30 mg/kg administered as single dose via oral gavage after 3 hrs by sandwich immunoassay; type: functional
Method in brief: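 Transgenic CRND8 mice (5–7 weeks, male and female, counterbalanced, singly housed) received a single oral gavage dose in 20% hydroxypropyl-β-cyclodextrin. Mice were killed by CO2 at 3 h, and EDTA plasma was collected from the posterior vena cava. Plasma Aβ40 was quantified by MSD sandwich immunoassay (biotin-4G8/S-tag G2-10) and compared with a vehicle-only group.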

T1 sequence (P08684 whole entry): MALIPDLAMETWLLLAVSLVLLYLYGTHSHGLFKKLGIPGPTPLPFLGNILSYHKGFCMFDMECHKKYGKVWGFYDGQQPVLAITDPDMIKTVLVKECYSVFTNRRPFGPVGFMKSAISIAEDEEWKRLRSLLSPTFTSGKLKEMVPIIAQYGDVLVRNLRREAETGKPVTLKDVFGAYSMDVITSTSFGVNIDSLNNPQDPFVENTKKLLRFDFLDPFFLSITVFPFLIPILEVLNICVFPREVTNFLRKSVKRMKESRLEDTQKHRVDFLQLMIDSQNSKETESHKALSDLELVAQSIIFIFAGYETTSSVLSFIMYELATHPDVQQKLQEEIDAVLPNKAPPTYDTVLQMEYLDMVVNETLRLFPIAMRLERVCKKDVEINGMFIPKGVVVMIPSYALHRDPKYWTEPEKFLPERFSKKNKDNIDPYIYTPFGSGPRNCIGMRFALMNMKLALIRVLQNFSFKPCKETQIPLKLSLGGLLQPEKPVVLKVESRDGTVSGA

Structure (SMILES)	pIC50 (Cytochrome P450 3A4 [1])	AUC(0-t) at 6 h [2]	pIC50 [3]	pIC50 (Cytochrome P450 3A4 [4])	pIC50 [5]	IC50 (Cytochrome P450 3A4 [6])	IC50 (Cytochrome P450 3A4 [7])	inhibition in vivo at 30 mg/kg (Mus musculus)
O=C(C(O)C1([C@H]2COC[C@@H](C3CC3)N2S(=O)(=O)c2ccc(Cl)cc2)CC1)N1C2CCC1CC(N1CCCCC1)C2 (stereo not given in full)	< 4.52	267 ng·h/mL	7.62	< 4.52				
O=C(CC1([C@H]2CO[C@H]3CCC[C@H]3N2S(=O)(=O)c2ccc(Cl)cc2)CC1)N1CC[C@@H](O)C1	< 4.52		7.80	< 4.52				
C[C@H]1CN(C(C)(C)CO)CCN1C(=O)CC1([C@H]2COC[C@@H](C3CC3)N2S(=O)(=O)c2ccc(F)cc2)CC1	5.66		7.85	< 4.52				
O=C(C(O)C1([C@H]2COC[C@@H](C3CC3)N2S(=O)(=O)c2ccc(Cl)cc2)CC1)N1CC2CCC(C1)N2 (stereo not given in full)	5.05	254 ng·h/mL	8.00	< 4.52				
O=C(CC1([C@H]2COC[C@@H](C3CC3)N2S(=O)(=O)c2ccc(Cl)cc2)CC1)N1CC2CCC(C1)N2		1160 ng·h/mL	8.46					
O=S(=O)(c1ccc(Cl)cc1)N1[C@@H](CO)CCC[C@H]1c1cccc(F)c1					6.17	30 µM	13.9 µM	
O=C(CC1([C@H]2COC[C@@H](C3CC3)N2S(=O)(=O)c2ccc(Cl)cc2)CC1)N1CC2CCC(C1)N2CCO	> 6.40	2730 ng·h/mL	8.22	< 4.52				
O=C(CC1([C@H]2CO[C@H]3CCC[C@H]3N2S(=O)(=O)c2ccc(Cl)cc2)CC1)N1CCC(N2CCCCC2)CC1	5.10		8.77	4.68				
O=C(CC1([C@H]2COC[C@@H](C3CC3)N2S(=O)(=O)c2ccc(Cl)cc2)CC1)N1C2CCC1CC(N1CCCCC1)C2 (stereo not given in full)	5.70	1290 ng·h/mL	7.92	< 4.52				
CC(C)(CO)N1CCN(C(=O)CC2([C@H]3COC[C@@H](C4CC4)N3S(=O)(=O)c3ccc(Cl)cc3)CC2)CC1	5.72	464 ng·h/mL	8.23	< 4.52				89%
CC(=O)N1C2CCC1CN(C(=O)CC1([C@H]3COC[C@@H](C4CC4)N3S(=O)(=O)c3ccc(Cl)cc3)CC1)C2	5.37		7.74	4.52				

Further lines, with some results ahead:

pIC50 (Cytochrome P450 3A4 [1])	AUC(0-t) at 6 h [2]	pIC50 [3]	pIC50 (Cytochrome P450 3A4 [4])	pIC50 [5]	IC50 (Cytochrome P450 3A4 [6])	IC50 (Cytochrome P450 3A4 [7])	Structure (SMILES)	inhibition in vivo at 30 mg/kg (Mus musculus)
4.77	3160 ng·h/mL	7.17	4.52				CC(=O)N1CCN(C(=O)CC2([C@H]3COC[C@@H](C4CC4)N3S(=O)(=O)c3ccc(F)cc3)CC2)CC1	
5.82	575 ng·h/mL	7.52	< 4.52				O=C(CC1([C@H]2COC[C@@H](C3CC3)N2S(=O)(=O)c2ccc(F)cc2)CC1)N1CCC(N2CCCCC2)CC1	
5.16	1970 ng·h/mL	7.49	< 4.52				O=C(CC1([C@H]2COC[C@@H](C3CC3)N2S(=O)(=O)c2ccc(F)cc2)CC1)N1CCN(CCO)CC1	
4.52	36 ng·h/mL	8.74	4.52				O=C(CC1([C@H]2CO[C@H]3CCC[C@H]3N2S(=O)(=O)c2ccc(Cl)cc2)CC1)N1CCC(CO)CC1	
				6.50	< 0.5 µM	< 0.9 µM	O=S(=O)(c1ccc(Cl)cc1)N1[C@H](c2cccc(F)c2)CCC[C@@H]1C1(O)CC1	
4.52		7.74	4.52				O=C(CC1([C@H]2CO[C@H]3CCC[C@H]3N2S(=O)(=O)c2ccc(Cl)cc2)CC1)N1CC[C@@H](CO)C1	
